This note sets out measurements from ChEMBL document CHEMBL3272294, “Antiviral activity of some beta-diketones. 1. Aryl alkyl diketones. In vitro activity against both RNA and DNA viruses” (1977).

The subject of assay [1] is Equine rhinovirus. Description: Antiviral activity against Equine rhinovirus assessed as inhibition of virus-induced cytopathic effect at 33 degC after 48 hrs by two-fold dilution method.
Assay [2] relates to Human alphaherpesvirus 2. Description: Antiviral activity against Herpes simplex virus 2 assessed as inhibition of virus-induced cytopathic effect at 37 degC after 72 hrs by two-fold dilution method. Format: functional. The note with it: for MIC: Human alphaherpesvirus 2, 72 h. A digest of the protocol: (§1)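 Susceptible monolayers in stationary tubes were infected with 100 tissue culture infective doses and allowed to adsorb for 1 h. Compound was then added in M-199 with 5% inactivated fetal calf serum at 50–0.3 μg/mL in twofold dilutions, four tubes per dilution. Tubes were held at 37 °C and CPE was scored at 48 and 72 h. MIC is the lowest nontoxic level giving complete CPE inhibition, with toxicity read from uninfected parallel tubes.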
A general note: Cytopathic effects are the visible damage that an infection or toxin causes in cultured cells.

Assay [3] has as its system Human alphaherpesvirus 1. Description: Antiviral activity against Herpes simplex virus 1 Sheely assessed as inhibition of virus-induced cytopathic effect at 37 degC after 72 hrs by two-fold dilution method. The note with it: Human alphaherpesvirus 1, Sheely. In kind it is functional. In a few lines:
as §1

A short description of assay [4]: Antiviral activity against Human rhinovirus 17 assessed as inhibition of virus-induced cytopathic effect at 37 degC after 72 hrs by two-fold dilution method. In kind it is functional, Human rhinovirus B17. The note with it: Rhinovirus B.
The subject of assay [5] is Human alphaherpesvirus 1. Description: Antiviral activity against Herpes simplex virus 1 assessed as inhibition of virus-induced cytopathic effect at 37 degC after 72 hrs by two-fold dilution method. Format: functional. The note with it: Human alphaherpesvirus 1, 72 h. In a few lines: as §1
Assay [6] relates to Influenza A virus. Description: Antiviral activity against Influenza A2 virus Jap 170 infected in ferret trachea assessed as reduction in viral yield at 200 ug/ml after 3 days followed by compound-washout measured after 24 hrs by chick embryo-based hemagglutination titration method relative to control. In kind it is functional. Also noted: scale not given: the % may be the effect or the level left.

For assay [7], the system named is Respiratory syncytial virus. Description: Antiviral activity against Respiratory syncytial virus assessed as inhibition of virus-induced cytopathic effect at 37 degC after 72 hrs by two-fold dilution method. In kind it is functional. The note with it: human respiratory syncytial virus. In a few lines: as §1
Assay [8] concerns Influenza A virus. Description: Antiviral activity against Influenza A2 virus Jap 170 infected in ferret trachea assessed as reduction in viral yield at 100 ug/ml after 3 days followed by compound-washout measured after 24 hrs by chick embryo-based hemagglutination titration method relative to control. In kind it is functional. Set-up: scale not given: the % may be the effect or the level left.

Assay [9] relates to unidentified influenza virus. Description: Antiviral activity against Parainfluenza virus assessed as inhibition of virus-induced cytopathic effect at 37 degC after 72 hrs by two-fold dilution method. Format: functional. In a few lines:
as §1

The subject of assay [10] is rhinovirus A2. Description: Antiviral activity against Human rhinovirus 2 assessed as inhibition of virus-induced cytopathic effect at 37 degC after 72 hrs by two-fold dilution method. In kind it is functional. The note with it: Rhinovirus A.
For assay [11], the system named is rhinovirus B14. Description: Antiviral activity against Human rhinovirus 14 assessed as inhibition of virus-induced cytopathic effect at 37 degC after 72 hrs by two-fold dilution method. The note with it: Rhinovirus B. In kind it is functional.
The subject of assay [12] is Human alphaherpesvirus 2. Description: Antiviral activity against Herpes simplex virus 2 Curtis assessed as inhibition of virus-induced cytopathic effect at 37 degC after 72 hrs by two-fold dilution method. Format: functional. The note with it: Human alphaherpesvirus 2, Curtis. In a few lines:
as §1

Each structure is given as a SMILES string. Values after ≈ are worked out from the molar mass of the structure shown. Active and inactive are the calls of the source. No cut-off for these calls is given here. Some results are limits rather than exact numbers.

With `CCC(=O)C(CCCCc1ccc(O)cc1)C(=O)CC`, the MIC in assay [1] stood at 6 µg/mL (≈ 21.7 µM); in [2], 12 µg/mL (≈ 43.4 µM).
As for `CCC(=O)C(CCCCCCc1ccc(Cl)cc1O)C(=O)CC`, in assay [1], the MIC came to 0.7 µg/mL (≈ 2.07 µM).
Same read-out and setting: then `CCC(=O)C(CC/C=C/CCc1ccc(OC(F)(F)F)cc1)C(=O)CC`, with 6 µg/mL (≈ 16.2 µM).
As for `CCC(=O)C(CCC(CC)CCCc1ccc2c(c1)OCO2)C(=O)CC` (centres undefined), in [1], the MIC was found to be 3 µg/mL (≈ 8.32 µM).
Regarding `CCC(=O)C(CC/C=C/CCc1ccc(NC(C)=O)cc1)C(=O)CC`, the MIC in assay [1] is 12 µg/mL (≈ 34.9 µM).
For `CCC(=O)C(CC/C=C/CCc1cc(OC)c(OCc2ccccc2)c(OC)c1)C(=O)CC`, the MIC in assay [1] came to 6 µg/mL (≈ 13.3 µM).
Turning to `CCC(=O)C(CCCCCCc1ccc(O)cc1)C(=O)CC`, the MIC in assay [3] came out at 12 µg/mL (≈ 39.4 µM); in [4], 6 µg/mL (≈ 19.7 µM); in [1] it was 3 µg/mL (≈ 9.85 µM); in assay [5] it was 12 µg/mL (≈ 39.4 µM); in assay [7], 6 µg/mL (≈ 19.7 µM); in [9] it was 3 µg/mL (≈ 9.85 µM). Besides, the MIC in assay [10] was determined as 3 µg/mL (≈ 9.85 µM); in assay [11], 6 µg/mL (≈ 19.7 µM); in assay [2] it was 12 µg/mL (≈ 39.4 µM); in assay [12], 12 µg/mL (≈ 39.4 µM). In addition, the figures for the Activity in assay [6] and in assay [8] were 99.9% and 94%, respectively.
As to `CCC(=O)C(CC/C=C/CCc1ccc(OCc2ccccc2)cc1)C(=O)CC`, in assay [1], the MIC stood at 3 µg/mL (≈ 7.64 µM).
As to `CCC(=O)C(CCCCCCc1ccccc1OC)C(=O)CC`, the MIC in assay [1] was determined as 12 µg/mL (≈ 37.7 µM).
Take `CCC(=O)C(CCCCCCCc1ccc(O)cc1)C(=O)CC`: the MIC in assay [1] and in assay [2] was 6 µg/mL (≈ 18.8 µM) in each case.
As to `CCC(=O)C(CCCCCCc1ccccc1)C(=O)CC`, in [1], the MIC worked out at 6 µg/mL (≈ 20.8 µM).
Regarding `Nc1ncnc2c1ncn2[C@@H]1O[C@H](CO)[C@@H](O)[C@@H]1O` [VIDARABINE], the MIC in [3] and in assay [12] was 12 µg/mL (≈ 44.9 µM) in each case.
Take `CCC(=O)C(CCCCCCc1ccc(OC(=O)c2cccc(C)c2)cc1)C(=O)CC`: the MIC in assay [1] came out at 3 µg/mL (≈ 7.1 µM).
Turning to `CCOC(=O)C(CC/C(=C/CCc1ccc2c(c1)OCO2)CC)C(C)=O` (centres undefined), the MIC in assay [1] turned out to be 6 µg/mL (≈ 16.6 µM).
For `CCC(=O)C(CCCCCCc1ccc(OC(=O)c2cc(OC)c(OC)c(OC)c2)cc1)C(=O)CC`, in assay [1], the MIC was found to be 6 µg/mL (≈ 12 µM).
For `CCC(=O)C(CC/C=C/CCc1ccc2c(c1)OCO2)C(=O)CC`, the MIC in [1] came out at 3 µg/mL (≈ 9.08 µM).
Same read-out and setting: as for `CCC(=O)C(CCCCCCc1ccc(OC(=O)c2cccc(OC)c2)cc1)C(=O)CC`, the figure is 3 µg/mL (≈ 6.84 µM).
Turning to `CCC(=O)C(CCCCCCc1ccc(OC(F)(F)F)cc1)C(=O)CC`, the MIC in assay [1] came to 6 µg/mL (≈ 16.1 µM).
Regarding `CCC(=O)C(CC/C(=C/C=C/c1ccc2c(c1)OCO2)CC)C(=O)CC`, in [1], the MIC is 6 µg/mL (≈ 16.8 µM).
As for `CCC(=O)C(CCCCCCc1ccccc1O)C(=O)CC`, the MIC in [1] is 6 µg/mL (≈ 19.7 µM).
In the case of `CC/C(=C\CCc1ccc2c(c1)OCO2)CCC1CCCC1=O` (centres undefined), the MIC in assay [1] amounted to 6 µg/mL (≈ 19.1 µM).
Turning to `CCC(=O)C(CCCCCCc1ccc(Cl)cc1Cl)C(=O)CC`, the MIC in assay [1] amounted to 3 µg/mL (≈ 8.4 µM).
For `Nc1ccn([C@@H]2O[C@H](CO)[C@@H](O)[C@@H]2O)c(=O)n1` [CYTARABINE], the MIC in assay [3] and in assay [12] was less than 3 µg/mL each time.
As to `CCC(=O)C(CCCCCCc1ccc(Cl)cc1OC)C(=O)CC`, the MIC in [1] came out at 3 µg/mL (≈ 8.5 µM).
Consider `CCC(=O)C(CCCCCCc1cccc(O)c1)C(=O)CC`, for which the MIC in assay [1] was 6 µg/mL (≈ 19.7 µM).
With `CCC(=O)C(CCCCCCc1ccc(C)cc1)C(=O)CC`, in assay [1], the MIC came to 6 µg/mL (≈ 19.8 µM).
In the case of `CCC(=O)C(CCCCCCc1ccc(OC(C)=O)cc1)C(=O)CC`, in assay [1], the MIC came out at 6 µg/mL (≈ 17.3 µM).
Turning to `CCC(=O)C(CCCCCCCCc1ccc(O)cc1)C(=O)CC`, the MIC in assay [1] and in assay [2] was 3 µg/mL (≈ 9.02 µM) each time.
`CCC(=O)C(CCCCCCc1ccc(O)c(O)c1)C(=O)CC`: in [1], the MIC came out at 1.5 µg/mL (≈ 4.68 µM).
Turning to `O=c1[nH]c(=O)n([C@H]2C[C@H](O)[C@@H](CO)O2)cc1I` [IDOXURIDINE], the MIC in assay [3] and in assay [12] was 6 µg/mL (≈ 16.9 µM) each time.
With `CCC(=O)C(CCCCCCc1ccc(OC(=O)c2ccc(C)cc2)cc1)C(=O)CC`, the MIC in [1] stood at 12 µg/mL (≈ 28.4 µM).
For the compound `CCCC(=O)C(CC/C(=C/CCc1ccc2c(c1)OCO2)CC)C(=O)OCC` (centres undefined), the MIC in assay [1] stood at 12 µg/mL (≈ 30.9 µM).
Turning to `CCC(=O)C(CC/C(=C/CCc1ccc(C(=O)OC)cc1)CC)C(=O)CC`, in assay [1], the MIC came to 25 µg/mL (≈ 67.1 µM).
In the case of `CCC(=O)C(CC/C(=C/CCc1ccc2c(c1)OCO2)CC)C(C)=O` (centres undefined), the MIC in assay [1] was 12 µg/mL (≈ 34.8 µM).
For `CCC(=O)C(CCCCCCCCCCc1ccc(O)cc1)C(=O)CC`, the MIC in assay [1] and in assay [2] was 12 µg/mL (≈ 33.3 µM) throughout.
Take `CCC(=O)C(CCCc1ccc(O)cc1)C(=O)CC`: in [2], the inhibition result is “inactive”.
Consider `CCC(=O)C(CCCCCCc1ccc(OC(=O)c2ccccc2C)cc1)C(=O)CC`, for which, in [1], the MIC came out at 6 µg/mL (≈ 14.2 µM).
Consider `CCC(=O)C(CCCCCc1ccc(O)cc1)C(=O)CC`, for which the MIC in assay [1] and in assay [2] was 12 µg/mL (≈ 41.3 µM) in each case.
As to `CCC(=O)C(CCCCCCc1ccc(OC)cc1)C(=O)CC`, the MIC in [1] came to 3 µg/mL (≈ 9.42 µM).
For the compound `CCC(=O)C(CC/C(C)=C/CCc1ccc2c(c1)OCO2)C(=O)CC`, the MIC in [1] is 3 µg/mL (≈ 8.71 µM).
On the same count and under the same terms, as for `CCC(=O)C(CC/C(=C/CCc1ccc2c(c1)OCO2)CC)C(=O)CC`, the figure is 6 µg/mL (≈ 16.7 µM); as for `CC/C(=C\CCc1ccc2c(c1)OCO2)CCC(C(C)=O)C(C)=O`, 6 µg/mL (≈ 18.2 µM); as for `CCC(=O)C(CCCCCCc1ccc2c(c1)OCO2)C(=O)CC`, 6 µg/mL (≈ 18 µM).
Consider `CCC(=O)C(CCCCCCc1ccc(Cl)cc1)C(=O)CC`, for which the MIC in assay [1] stood at 1.5 µg/mL (≈ 4.65 µM).
For the compound `CCC(=O)C(CCCCCCCCCc1ccc(O)cc1)C(=O)CC`, the MIC in assay [2] came to 6 µg/mL (≈ 17.3 µM).
